Assay results published in ChEMBL document CHEMBL5360562 (Eur J Med Chem, 2023).
≈ marks a conversion by molar mass, not a printed value.

Key:
Assay type in all cases: functional
Acinetobacter baumannii [1] = assay: Antibacterial activity against Acinetobacter baumannii AB5075 assessed as reduction in bacterial growth incubated for 16 hrs by broth microdilution method
Acinetobacter baumannii [2] = assay: Potentiation of Clarithromycin antibacterial activity against Acinetobacter baumannii AB5075 assessed as clarithromycin MIC at 30 uM incubated for 16 hrs by broth microdilution method
Acinetobacter baumannii [3] = assay: Potentiation of Clarithromycin antibacterial activity against Acinetobacter baumannii AB5075 assessed as clarithromycin MIC at 7.5 uM incubated for 16 hrs by broth microdilution method
Acinetobacter baumannii [4] = assay: Potentiation of Clarithromycin antibacterial activity against Acinetobacter baumannii AB5075 assessed as fold reduction in clarithromycin MIC at 30 uM incubated for 16 hrs by broth microdilution method
Procedure, shortened: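 Checkerboard-style potentiation by broth microdilution. 6 h day cultures in CAMHB diluted to 5×10^5 CFU/mL. Adjuvant added from 10 mM DMSO stock at fixed concentration throughout. […] Controls: antibiotic alone, adjuvant alone, media only. Incubated stationary at 37 °C for 16 h. MIC is lowest concentration with no visible growth; fold reduction taken against the antibiotic-alone lane.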

Acinetobacter baumannii [5] = assay: Potentiation of Clarithromycin antibacterial activity against Acinetobacter baumannii AB5075 assessed as clarithromycin MIC at 20 uM incubated for 16 hrs by broth microdilution method
Acinetobacter baumannii [6] = assay: Potentiation of Clarithromycin antibacterial activity against Acinetobacter baumannii AB5075 assessed as reduction in clarithromycin MIC at 20 uM incubated for 16 hrs by broth microdilution method
Acinetobacter baumannii [7] = assay: Potentiation of Clarithromycin antibacterial activity against Acinetobacter baumannii AB5075 assessed as clarithromycin MIC at 10 uM incubated for 16 hrs by broth microdilution method
Acinetobacter baumannii [8] = assay: Potentiation of Azithromycin antibacterial activity against Acinetobacter baumannii AB5075 assessed as azithromycin MIC at 30 uM incubated for 16 hrs by broth microdilution method
Acinetobacter baumannii [9] = assay: Potentiation of Azithromycin antibacterial activity against Acinetobacter baumannii AB5075 assessed as azithromycin MIC at 20 uM incubated for 16 hrs by broth microdilution method
Acinetobacter baumannii [10] = assay: Potentiation of Azithromycin antibacterial activity against Acinetobacter baumannii AB5075 assessed as azithromycin MIC at 10 uM incubated for 16 hrs by broth microdilution method
Acinetobacter baumannii [11] = assay: Potentiation of erythromycin antibacterial activity against Acinetobacter baumannii AB5075 assessed as erythromycin MIC at 30 uM incubated for 16 hrs by broth microdilution method
Acinetobacter baumannii [12] = assay: Potentiation of erythromycin antibacterial activity against Acinetobacter baumannii AB5075 assessed as erythromycin MIC at 20 uM incubated for 16 hrs by broth microdilution method
Acinetobacter baumannii [13] = assay: Potentiation of erythromycin antibacterial activity against Acinetobacter baumannii AB5075 assessed as erythromycin MIC at 10 uM incubated for 16 hrs by broth microdilution method
Acinetobacter baumannii [14] = assay: Potentiation of rifampicin antibacterial activity against Acinetobacter baumannii AB5075 assessed as rifampicin MIC at 30 uM incubated for 16 hrs by broth microdilution method
Acinetobacter baumannii [15] = assay: Potentiation of rifampicin antibacterial activity against Acinetobacter baumannii AB5075 assessed as rifampicin MIC at 20 uM incubated for 16 hrs by broth microdilution method
Acinetobacter baumannii [16] = assay: Potentiation of rifampicin antibacterial activity against Acinetobacter baumannii AB5075 assessed as rifampicin MIC at 10 uM incubated for 16 hrs by broth microdilution method
Acinetobacter baumannii [17] = assay: Antibacterial activity against Acinetobacter baumannii AB967 assessed as reduction in bacterial growth incubated for 16 hrs by broth microdilution method
Procedure, shortened: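 Six-hour CAMHB day cultures were diluted to 5×10^5 CFU/mL in CAMHB and dosed from DMSO stocks. Two-fold serial dilutions were made in broth, with a medium-only blank. Plates were incubated stationary at 37 °C for 16 h and read at OD600. The MIC was the lowest concentration giving <10% growth versus the positive control.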

Acinetobacter baumannii [18] = assay: Antibacterial activity against Acinetobacter baumannii AB3785 assessed as reduction in bacterial growth incubated for 16 hrs by broth microdilution method
Acinetobacter baumannii [19] = assay: Antibacterial activity against Acinetobacter baumannii AB4498 assessed as reduction in bacterial growth incubated for 16 hrs by broth microdilution method
Acinetobacter baumannii [20] = assay: Antibacterial activity against Acinetobacter baumannii AB5711 assessed as reduction in bacterial growth incubated for 16 hrs by broth microdilution method
Pseudomonas aeruginosa = assay: Antibacterial activity against Pseudomonas aeruginosa PAO1 assessed as inhibition of bacterial growth incubated for 16 hrs by broth microdilution method
Procedure, shortened: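 Standalone MIC by broth microdilution. 6 h day cultures in cation-adjusted Mueller-Hinton broth (CAMHB) diluted to 5×10^5 CFU/mL. Compound added from 10 mM DMSO stock to 200 μM (highest concentration), then twofold serial dilution. Incubated stationary at 37 °C for 16 h. OD600 read; MIC is lowest concentration with <10% growth versus positive control.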

With `Nc1nc(-c2ccc(NC(=O)Nc3ccc(-c4c[nH]c(N)n4)cc3)cc2)c[nH]1` the MIC (Acinetobacter baumannii [1]) was over 200 µM, the MIC (Acinetobacter baumannii [2]) was 0.125 µg/mL and the MIC (Acinetobacter baumannii [3]) was 8 µg/mL. For the same compound, the “fold change (FC)” value (Acinetobacter baumannii [4]) was 256, the MIC (Acinetobacter baumannii [5]) was 0.5 µg/mL and the “fold change (FC)” value (Acinetobacter baumannii [6]) was 64. For the same compound, the MIC (Acinetobacter baumannii [7]) was 4 µg/mL, the MIC (Acinetobacter baumannii [8]) was 0.5 µg/mL and the MIC (Acinetobacter baumannii [9]) was 1 µg/mL. The MIC (Acinetobacter baumannii [10]) was 8 µg/mL, the MIC (Acinetobacter baumannii [11]) was 0.5 µg/mL and the MIC (Acinetobacter baumannii [12]) was 2 µg/mL. The MIC (Acinetobacter baumannii [13]) was 8 µg/mL, the MIC (Acinetobacter baumannii [14]) was 0.007 µg/mL and the MIC (Acinetobacter baumannii [15]) was 0.125 µg/mL. For the same compound, the MIC (Acinetobacter baumannii [16]) was 2 µg/mL.

`CC[C@H]1OC(=O)[C@H](C)[C@@H](O[C@H]2C[C@@](C)(OC)[C@@H](O)[C@H](C)O2)[C@H](C)[C@@H](O[C@@H]2O[C@H](C)C[C@H](N(C)C)[C@H]2O)[C@](C)(OC)C[C@@H](C)C(=O)[C@H](C)[C@@H](O)[C@]1(C)O` [CLARITHROMYCIN] gave an MIC (Acinetobacter baumannii [17]) of 16 µg/mL (≈ 21.4 µM), an MIC (Acinetobacter baumannii [18]) of 64 µg/mL (≈ 85.6 µM) and an MIC (Acinetobacter baumannii [19]) of 64 µg/mL (≈ 85.6 µM). It also gave an MIC (Acinetobacter baumannii [20]) of 64 µg/mL (≈ 85.6 µM) and an MIC (Pseudomonas aeruginosa) of over 200 µM.
